Data published in ChEMBL document CHEMBL1671850, “Discovery of a benzo[e]pyrimido-[5,4-b][1,4]diazepin-6(11H)-one as a Potent and Selective Inhibitor of Big MAP Kinase 1” (ACS Med Chem Lett, 2011).

Key:
[1] = molecular target: Mitogen-activated protein kinase 7 (Homo sapiens, UniProt Q13164); experiment: Inhibition of EGF-induced BMK1 autophosphorylation in human HeLa cells by SDS-PAGE analysis; type: cell-based
[2] = molecular target: Serine/threonine-protein kinase DCLK1 (Homo sapiens, UniProt O15075); experiment: Binding affinity to DCAMKL1 by immobilized ligand displacement assay
How it was run: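 Dissociation constant (Kd) measured in the Ambit KINOMEScan competition binding format, which reads kinase displacement from an immobilized ligand.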

[3] = molecular target: Non-receptor tyrosine-protein kinase TNK1 (Homo sapiens, UniProt Q13470); experiment: Binding affinity to TNK1 by immobilized ligand displacement assay
How it was run: (§1)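 KINOMEscan-type competition binding: displacement of kinase from an immobilized ligand; Kd values determined for individual kinases.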

[4] = molecular target: Serine/threonine-protein kinase DCLK2 (Homo sapiens, UniProt Q8N568); experiment: Binding affinity to DCAMKL2 by immobilized ligand displacement assay; how it was run: as §1
[5] = test system: Tyrosine-protein kinase ABL1 (Homo sapiens), P00519 [F317I]; experiment: Binding affinity to ABL1 F317I mutant at 10 uM by immobilized ligand displacement assay
How it was run: (§2)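 Ambit KINOMEScan competition binding panel (402 kinases). Kinase displacement from an immobilized ligand is read relative to a DMSO control. Hits are kinases showing more than […] displacement. The text gives the test concentration as 10 μM.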

[6] = molecular target: Protein-tyrosine kinase 6 (Homo sapiens) (UniProt Q13882); experiment: Binding affinity to BRK at 10 uM by immobilized ligand displacement assay; how it was run: as §2
[7] = molecular target: Macrophage colony-stimulating factor 1 receptor (Homo sapiens) (UniProt P07333); experiment: Binding affinity to c-FMS at 10 uM by immobilized ligand displacement assay; how it was run: as §2
[8] = molecular target: Myosin light chain kinase family member 4 (Homo sapiens) (UniProt Q86YV6); experiment: Binding affinity to MYLK4 at 10 uM by immobilized ligand displacement assay; how it was run: as §2
[9] = test system: Mast/stem cell growth factor receptor Kit (Homo sapiens), P10721 [L576P]; experiment: Binding affinity to KIT L576P mutant at 10 uM by immobilized ligand displacement assay; how it was run: as §2
[10] = molecular target: Cyclin-G-associated kinase (Homo sapiens) (UniProt O14976); experiment: Binding affinity to GAK at 10 uM by immobilized ligand displacement assay; how it was run: as §2
Rattus norvegicus = experiment: Half life in rat at 2 mg/kg, po; type: ADME, organism-based; set-up: dose 2 mg/kg, route oral; conditions: in vivo
How it was run: (§3)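 Single-dose pharmacokinetics: rats given 1 mg/kg intravenous or 2 mg/kg oral; mice given 1 mg/kg intravenous or 10 mg/kg oral. Plasma concentration profiles yield Tmax, Cmax, AUC0-∞, half-life, plasma clearance, Vss and oral bioavailability.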

[11] = AUC (0 to infinity) in rat at 2 mg/kg, po; type: ADME, organism-based; set-up: time infinity, dose 2 mg/kg, route oral; conditions: plasma; how it was run: as §3
[12] = AUC (0 to infinity) in rat at 1 mg/kg, iv; type: ADME, organism-based; set-up: time infinity, dose 1 mg/kg, route intravenous; conditions: plasma; how it was run: as §3
[13] = Tmax in rat at 2 mg/kg, po; type: ADME, organism-based; set-up: dose 2 mg/kg, route oral; conditions: in vivo; how it was run: as §3
[14] = Volume of distribution at steady state in rat at 1 mg/kg, iv; type: ADME, organism-based; set-up: dose 1 mg/kg, route intravenous; conditions: in vivo, read-out: Vdss; how it was run: as §3
[15] = Plasma clearance in rat at 1 mg/kg, iv; type: ADME, organism-based; set-up: dose 1 mg/kg, route intravenous; how it was run: as §3
[16] = Cmax in rat at 2 mg/kg, po; type: ADME, organism-based; set-up: dose 2 mg/kg, route oral; conditions: in vivo; how it was run: as §3
[17] = Tmax in rat at 1 mg/kg, iv; type: ADME, organism-based; set-up: dose 1 mg/kg, route intravenous; conditions: in vivo; how it was run: as §3
[18] = Half life in rat at 1 mg/kg, iv; type: ADME, organism-based; set-up: dose 1 mg/kg, route intravenous; conditions: in vivo; how it was run: as §3
[19] = Oral bioavailability in rat at 2 mg/kg; type: ADME, organism-based; conditions: in vivo; how it was run: as §3
[20] = Plasma clearance in rat at 2 mg/kg, po; type: ADME, organism-based; set-up: dose 2 mg/kg, route oral; how it was run: as §3
[21] = Cmax in rat at 1 mg/kg, iv; type: ADME, organism-based; set-up: dose 1 mg/kg, route intravenous; conditions: in vivo; how it was run: as §3
HeLa = experiment: Antitumor activity against human HeLa cells xenografted in mouse assessed as inhibition of tumor growth at 50 mg/kg, ip bid for 28 days; type: functional; conditions: route intraperitoneal
How it was run: (§4)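 HeLa cell xenograft in mice; tumor-bearing animals injected intraperitoneally with 50 mg/kg or vehicle solution twice daily for 28 days; tumor growth compared against vehicle.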

Mus musculus = experiment: Toxicity in human HeLa cells xenografted mouse assessed as tolerability at 50 mg/kg ip bid for 28 days; type: organism-based; set-up: dose 50 mg/kg, route intraperitoneal; conditions: in vivo; how it was run: as §4
[22] = Plasma clearance in mouse at 1 mg/kg, iv; type: ADME, organism-based; set-up: dose 1 mg/kg, route intravenous; how it was run: as §3
NCI-H1299 = experiment: Antiproliferative activity against human NCI-H1299 cells after 72 hrs; type: functional, cell-based; conditions: NCI-H1299, 72 h
[23] = Half life in mouse at 1 mg/kg, iv; type: ADME, organism-based; set-up: dose 1 mg/kg, route intravenous; conditions: in vivo; how it was run: as §3
BPH-1 = experiment: Antiproliferative activity against human BPH1 cells after 72 hrs; type: functional, cell-based; conditions: BPH-1, 72 h
[24] = AUC (0 to infinity) in mouse at 1 mg/kg, iv; type: ADME, organism-based; set-up: time infinity, dose 1 mg/kg, route intravenous; conditions: plasma; how it was run: as §3
[25] = Oral bioavailability in mouse at 10 mg/kg; type: ADME, organism-based; conditions: in vivo; how it was run: as §3
[26] = Cmax in mouse at 10 mg/kg, po; type: ADME, organism-based; set-up: dose 10 mg/kg, route oral; conditions: in vivo; how it was run: as §3
AU565 = experiment: Antiproliferative activity against human AU565 cells after 72 hrs; type: functional, cell-based; conditions: AU565, 72 h
MCF7 = experiment: Antiproliferative activity against human MCF7 cells after 72 hrs; type: functional, cell-based; conditions: MCF7, 72 h
SK-N-AS = experiment: Antiproliferative activity against human SK-N-AS cells after 72 hrs; type: functional, cell-based
[27] = AUC (0 to infinity) in mouse at 10 mg/kg, po; type: ADME, organism-based; set-up: time infinity, dose 10 mg/kg, route oral; conditions: plasma; how it was run: as §3
NCI-H522 = experiment: Antiproliferative activity against human NCI-H522 cells after 72 hrs; type: functional, cell-based; conditions: NCI-H522, 72 h
[28] = Volume of distribution at steady state in mouse at 1 mg/kg, iv; type: ADME, organism-based; set-up: dose 1 mg/kg, route intravenous; conditions: in vivo, read-out: Vdss; how it was run: as §3
PC-3 = experiment: Antiproliferative activity against human PC3 cells after 72 hrs; type: functional, cell-based; conditions: PC-3, 72 h
[29] = Tmax in mouse at 10 mg/kg, po; type: ADME, organism-based; set-up: dose 10 mg/kg, route oral; conditions: in vivo; how it was run: as §3

Chain of Mitogen-activated protein kinase 7 (Q13164 whole entry): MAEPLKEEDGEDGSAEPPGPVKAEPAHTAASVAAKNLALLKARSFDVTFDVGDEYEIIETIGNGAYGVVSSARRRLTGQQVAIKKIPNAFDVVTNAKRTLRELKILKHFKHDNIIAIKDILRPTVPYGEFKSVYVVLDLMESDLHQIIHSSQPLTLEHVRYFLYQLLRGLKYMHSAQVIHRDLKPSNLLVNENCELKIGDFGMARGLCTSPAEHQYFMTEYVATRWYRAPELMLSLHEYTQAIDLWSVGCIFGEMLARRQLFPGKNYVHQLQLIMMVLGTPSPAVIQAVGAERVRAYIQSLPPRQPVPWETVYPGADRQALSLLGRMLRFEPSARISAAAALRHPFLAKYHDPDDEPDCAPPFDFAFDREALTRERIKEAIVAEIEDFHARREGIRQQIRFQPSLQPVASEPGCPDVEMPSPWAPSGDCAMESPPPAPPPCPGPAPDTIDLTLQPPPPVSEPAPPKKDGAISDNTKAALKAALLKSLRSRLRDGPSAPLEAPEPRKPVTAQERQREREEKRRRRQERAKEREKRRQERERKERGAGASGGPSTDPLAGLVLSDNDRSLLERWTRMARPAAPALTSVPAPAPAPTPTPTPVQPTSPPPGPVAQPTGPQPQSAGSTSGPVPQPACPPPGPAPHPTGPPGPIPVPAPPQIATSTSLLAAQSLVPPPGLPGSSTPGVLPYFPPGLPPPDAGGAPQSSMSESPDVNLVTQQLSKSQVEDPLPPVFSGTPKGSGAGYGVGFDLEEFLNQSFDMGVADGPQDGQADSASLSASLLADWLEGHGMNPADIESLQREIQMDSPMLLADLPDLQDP
Chain of Macrophage colony-stimulating factor 1 receptor (Homo sapiens) (P07333 whole entry): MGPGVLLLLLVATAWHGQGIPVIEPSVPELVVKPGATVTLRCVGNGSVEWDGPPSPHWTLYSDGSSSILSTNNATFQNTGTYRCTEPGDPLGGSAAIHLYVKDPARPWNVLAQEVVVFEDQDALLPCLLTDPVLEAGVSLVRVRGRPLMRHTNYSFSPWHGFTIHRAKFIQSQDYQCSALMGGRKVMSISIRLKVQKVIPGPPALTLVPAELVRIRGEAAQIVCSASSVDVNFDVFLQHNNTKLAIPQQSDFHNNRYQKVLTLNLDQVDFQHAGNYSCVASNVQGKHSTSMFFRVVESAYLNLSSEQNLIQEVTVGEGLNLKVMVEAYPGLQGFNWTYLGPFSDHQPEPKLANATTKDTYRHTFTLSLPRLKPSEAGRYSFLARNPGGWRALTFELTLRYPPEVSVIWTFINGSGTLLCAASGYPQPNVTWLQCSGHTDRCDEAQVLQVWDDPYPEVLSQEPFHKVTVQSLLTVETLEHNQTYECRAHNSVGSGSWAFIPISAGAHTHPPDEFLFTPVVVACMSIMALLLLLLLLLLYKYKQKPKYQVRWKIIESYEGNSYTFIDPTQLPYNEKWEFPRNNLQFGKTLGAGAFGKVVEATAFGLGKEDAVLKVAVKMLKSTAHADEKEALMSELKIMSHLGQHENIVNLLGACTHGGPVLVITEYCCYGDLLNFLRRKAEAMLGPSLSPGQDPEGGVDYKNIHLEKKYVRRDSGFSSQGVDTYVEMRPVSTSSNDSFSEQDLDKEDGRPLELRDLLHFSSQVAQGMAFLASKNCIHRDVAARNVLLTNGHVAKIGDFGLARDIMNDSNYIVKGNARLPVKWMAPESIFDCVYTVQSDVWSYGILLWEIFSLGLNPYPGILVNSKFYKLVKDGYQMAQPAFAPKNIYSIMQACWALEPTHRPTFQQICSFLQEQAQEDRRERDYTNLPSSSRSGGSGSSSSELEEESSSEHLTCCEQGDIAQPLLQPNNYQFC
Chain of Mast/stem cell growth factor receptor Kit (Homo sapiens), P10721 [L576P] (P10721 whole entry L576P): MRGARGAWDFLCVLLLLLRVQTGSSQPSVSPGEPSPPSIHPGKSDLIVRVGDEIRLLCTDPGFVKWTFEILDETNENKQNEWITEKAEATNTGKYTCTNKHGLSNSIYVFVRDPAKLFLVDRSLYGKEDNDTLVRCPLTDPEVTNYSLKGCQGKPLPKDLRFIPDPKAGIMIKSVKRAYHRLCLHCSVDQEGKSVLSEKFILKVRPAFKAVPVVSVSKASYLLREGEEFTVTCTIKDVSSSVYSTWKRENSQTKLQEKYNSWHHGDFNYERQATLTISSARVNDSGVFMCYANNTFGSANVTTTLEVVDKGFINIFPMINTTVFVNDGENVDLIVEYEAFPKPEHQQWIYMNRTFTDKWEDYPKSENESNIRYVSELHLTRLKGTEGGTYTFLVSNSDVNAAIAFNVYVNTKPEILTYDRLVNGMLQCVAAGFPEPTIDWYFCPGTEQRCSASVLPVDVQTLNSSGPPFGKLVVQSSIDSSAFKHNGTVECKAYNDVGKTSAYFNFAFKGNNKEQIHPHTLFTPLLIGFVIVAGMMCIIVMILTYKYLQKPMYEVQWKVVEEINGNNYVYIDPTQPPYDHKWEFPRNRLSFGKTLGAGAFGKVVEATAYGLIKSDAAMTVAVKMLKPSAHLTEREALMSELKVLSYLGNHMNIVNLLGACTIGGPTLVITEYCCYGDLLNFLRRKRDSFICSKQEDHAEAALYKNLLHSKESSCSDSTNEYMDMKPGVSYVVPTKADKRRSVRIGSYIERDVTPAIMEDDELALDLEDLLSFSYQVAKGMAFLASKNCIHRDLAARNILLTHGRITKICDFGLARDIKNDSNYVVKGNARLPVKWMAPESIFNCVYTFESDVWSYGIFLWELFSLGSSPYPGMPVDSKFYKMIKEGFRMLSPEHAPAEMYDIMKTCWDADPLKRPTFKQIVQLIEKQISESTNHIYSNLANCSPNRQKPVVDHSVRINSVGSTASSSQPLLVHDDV
Chain of Serine/threonine-protein kinase DCLK1 (O15075 whole entry): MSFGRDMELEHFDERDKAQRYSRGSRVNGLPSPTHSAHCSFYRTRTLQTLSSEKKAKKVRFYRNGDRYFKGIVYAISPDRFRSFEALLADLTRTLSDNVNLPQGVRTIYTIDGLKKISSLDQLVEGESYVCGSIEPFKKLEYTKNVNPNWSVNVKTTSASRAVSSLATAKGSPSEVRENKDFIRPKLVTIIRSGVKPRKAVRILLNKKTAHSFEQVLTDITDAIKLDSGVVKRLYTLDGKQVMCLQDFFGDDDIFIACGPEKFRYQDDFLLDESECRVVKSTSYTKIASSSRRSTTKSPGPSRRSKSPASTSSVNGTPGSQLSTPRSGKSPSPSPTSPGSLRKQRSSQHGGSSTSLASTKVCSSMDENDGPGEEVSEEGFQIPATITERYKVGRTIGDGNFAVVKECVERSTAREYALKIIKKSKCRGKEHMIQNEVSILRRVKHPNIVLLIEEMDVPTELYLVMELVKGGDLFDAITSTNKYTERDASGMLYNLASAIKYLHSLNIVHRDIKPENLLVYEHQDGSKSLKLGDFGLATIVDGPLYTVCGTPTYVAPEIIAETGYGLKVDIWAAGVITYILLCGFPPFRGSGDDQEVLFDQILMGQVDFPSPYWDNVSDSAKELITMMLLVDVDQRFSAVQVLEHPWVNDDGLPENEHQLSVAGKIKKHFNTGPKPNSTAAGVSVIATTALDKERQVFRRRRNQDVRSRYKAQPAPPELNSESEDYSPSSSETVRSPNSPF
Chain of Myosin light chain kinase family member 4 (Homo sapiens) (Q86YV6 whole entry): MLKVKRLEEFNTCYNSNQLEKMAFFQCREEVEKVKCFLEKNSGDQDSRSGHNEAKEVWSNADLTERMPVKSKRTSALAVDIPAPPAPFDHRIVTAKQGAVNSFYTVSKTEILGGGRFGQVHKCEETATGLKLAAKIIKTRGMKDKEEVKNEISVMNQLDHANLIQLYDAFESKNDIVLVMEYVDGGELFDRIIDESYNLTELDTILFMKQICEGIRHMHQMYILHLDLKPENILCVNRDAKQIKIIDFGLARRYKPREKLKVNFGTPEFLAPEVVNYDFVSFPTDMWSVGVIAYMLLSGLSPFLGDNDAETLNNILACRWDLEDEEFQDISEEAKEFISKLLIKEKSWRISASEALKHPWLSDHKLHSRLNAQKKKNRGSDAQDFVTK
Chain of Serine/threonine-protein kinase DCLK2 (Q8N568 whole entry): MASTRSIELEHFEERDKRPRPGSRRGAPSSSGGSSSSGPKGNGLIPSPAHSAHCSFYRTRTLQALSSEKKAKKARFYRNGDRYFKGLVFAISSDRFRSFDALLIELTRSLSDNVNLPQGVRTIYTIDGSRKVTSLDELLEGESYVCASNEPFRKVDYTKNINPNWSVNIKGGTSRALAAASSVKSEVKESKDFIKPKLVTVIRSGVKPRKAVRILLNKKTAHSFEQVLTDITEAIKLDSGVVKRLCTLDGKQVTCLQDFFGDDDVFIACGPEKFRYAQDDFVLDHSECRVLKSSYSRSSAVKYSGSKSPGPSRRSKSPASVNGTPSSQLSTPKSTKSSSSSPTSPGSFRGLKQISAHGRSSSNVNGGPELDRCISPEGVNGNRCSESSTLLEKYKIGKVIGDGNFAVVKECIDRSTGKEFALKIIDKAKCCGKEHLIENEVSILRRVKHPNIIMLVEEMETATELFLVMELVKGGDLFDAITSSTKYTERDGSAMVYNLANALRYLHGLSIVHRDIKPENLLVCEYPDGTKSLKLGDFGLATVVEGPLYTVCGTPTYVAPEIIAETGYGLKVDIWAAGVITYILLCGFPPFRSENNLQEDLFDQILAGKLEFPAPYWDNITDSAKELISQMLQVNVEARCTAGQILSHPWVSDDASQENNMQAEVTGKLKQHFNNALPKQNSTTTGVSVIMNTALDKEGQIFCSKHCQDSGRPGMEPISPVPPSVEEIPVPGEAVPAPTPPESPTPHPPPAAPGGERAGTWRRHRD

Cc1cc(N2CCN(C)CC2)ccc1Nc1ncc2c(n1)N(C)c1ccccc1C(=O)N2C
IC50 [1]: 280 nM

COc1cc(N2CCN(C)CC2)ccc1Nc1ncc2c(n1)N(C)c1ccc(Cl)cc1C(=O)N2C
IC50 [1]: 1240 nM

CN1C(=O)c2ccccc2N(C)c2nc(Nc3ccc(S(N)(=O)=O)cc3)ncc21
IC50 [1]: 310 nM

COc1cc(N2CCN(C)CC2)ccc1Nc1ncc2c(n1)N(C)c1cc(F)ccc1C(=O)N2C
IC50 [1]: 1320 nM

COc1cc(N2CCN(C)CC2)ccc1Nc1ncc2c(n1)N(C(C)C)c1ccccc1C(=O)N2C
IC50 [1]: 230 nM

COc1cc(N2CCOCC2)ccc1Nc1ncc2c(n1)N(C)c1ccccc1C(=O)N2C
IC50 [1]: 260 nM

COc1cc(N2CCN(C)CC2)ccc1Nc1ncc2c(n1)N(C)c1ccccc1C(=O)N2C
Kd [2]: 1.2 nM | Kd [3]: 29 nM | Kd [4]: 10 nM

COc1cc(C(=O)NCCN(C)C)ccc1Nc1ncc2c(n1)N(C)c1ccccc1C(=O)N2C
IC50 [1]: 240 nM

COc1cc(N2CCN(C)CC2)ccc1Nc1ncc2c(n1)N(C)c1ccccc1C(=O)N2
inhibition [5]: > 90% | inhibition [6]: > 90% | inhibition [7]: > 90% | inhibition [8]: > 90% | inhibition [9]: > 90% | inhibition [10]: > 90%

COc1cc(N2CCN(C)CC2)ccc1Nc1ncc2c(n1)N(C1CCCC1)c1ccccc1C(=O)N2C
IC50 [1]: 200 nM

COc1cc(N2CCNCC2)ccc1Nc1ncc2c(n1)N(C)c1ccccc1C(=O)N2C
IC50 [1]: 230 nM

COc1cc(C2CCN(C)CC2)ccc1Nc1ncc2c(n1)N(C)c1ccccc1C(=O)N2C
IC50 [1]: 260 nM

CCOc1cc(N2CCC(O)CC2)ccc1Nc1ncc2c(n1)N(C)c1ccccc1C(=O)N2C
t1/2 (Rattus norvegicus): 3.4 h | AUC(0-inf) [11]: 903 ng·h/mL | AUC(0-inf) [12]: 658 ng·h/mL | Tmax [13]: 0.5 h | Vd [14]: 3.4 L/kg | clearance [15]: 25.5 mL/min/kg | Cmax [16]: 247 ng/mL | Tmax [17]: 4.8 min | half-life [18]: 2 h | bioavailability [19]: 68.6% | CL/F [20]: 37 mL/min/kg | Cmax [21]: 439 ng/mL | inhibition in vivo at 50 mg/kg (HeLa): 95% | Activity (Mus musculus): Non-toxic

COc1cc(N2CCN(C)CC2)ccc1Nc1ncc2c(n1)N(C)c1ccc(C)cc1C(=O)N2C
IC50 [1]: 3100 nM

CCN1c2ccccc2C(=O)N(C)c2cnc(Nc3ccc(N4CCN(C)CC4)cc3OC)nc21
IC50 [1]: 200 nM

COc1cc(N2CCN(C)CC2)ccc1Nc1ncc2c(n1)N(C)c1cc(Cl)ccc1C(=O)N2C
IC50 [1]: 11400 nM

COc1cc(C(=O)NC2CCN(C)CC2)ccc1Nc1ncc2c(n1)N(C)c1ccccc1C(=O)N2C
IC50 [1]: 320 nM

COc1cc(C(=O)N2CCC(N3CCCC3)CC2)ccc1Nc1ncc2c(n1)N(C)c1ccccc1C(=O)N2C
clearance [22]: 18.4 mL/min/kg | EC50 (NCI-H1299): 4200 nM | half-life [23]: 2.62 h | EC50 (BPH-1): 1600 nM | IC50 [1]: 130 nM | AUC(0-inf) [24]: 907 ng·h/mL | bioavailability [25]: 86.6% | Cmax [26]: 1290 ng/mL | EC50 (AU565): > 10000 nM | EC50 (MCF7): > 10000 nM | EC50 (SK-N-AS): 4400 nM | AUC(0-inf) [27]: 7870 ng·h/mL | EC50 (NCI-H522): 950 nM | Vd [28]: 5.36 L/kg | EC50 (PC-3): 3600 nM | Tmax [29]: 2 h

COc1cc(N2CCC(O)CC2)ccc1Nc1ncc2c(n1)N(C)c1ccccc1C(=O)N2C
IC50 [1]: 240 nM
